ChEMBL document CHEMBL1154083, “Synthesis and structure-activity relationship of 3beta-(4-alkylthio, -methylsulfinyl, and -methylsulfonylphenyl)tropane and 3beta-(4-alkylthiophenyl)nortropane derivatives for monoamine transporters” (Bioorg Med Chem, 2009)

Key:
[1] = Selectivity ratio of Ki for NET to Ki for 5-HTT
How it was run: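 NET/5-HTT selectivity: NET Ki (from [3H]nisoxetine binding) divided by 5-HTT Ki (from [3H]paroxetine binding). Both values are means of three or four triplicate experiments.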

[2] = target: Sodium-dependent noradrenaline transporter (Homo sapiens, UniProt P23975); assay: Displacement of [3H]nisoxetine from NET
[3] = target: Sodium-dependent serotonin transporter (Homo sapiens, UniProt P31645); assay: Displacement of [3H]paroxetine from 5-HTT
How it was run: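 Inhibition of [3H]paroxetine binding at 5-HTT, a single-site transporter, with Ki calculated from it. Compounds tested as HCl or tartrate salts. Mean ± standard error of three or four experiments, each run in triplicate.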

[4] = target: Sodium-dependent dopamine transporter (Homo sapiens, UniProt Q01959); assay: Displacement of [3H]WIN-35428 from DAT
How it was run: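 [3H]WIN35,428 displacement at DAT; IC50 reported because DAT has two binding sites. Compounds tested as HCl or tartrate salts. Mean ± standard error of three or four experiments, each run in triplicate.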

[5] = Selectivity ratio of Ki for NET to IC50 for DAT
How it was run: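 NET/DAT selectivity: NET Ki (from [3H]nisoxetine binding) divided by DAT IC50 (from [3H]WIN35,428 binding). Both values are means of three or four triplicate experiments.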

Sodium-dependent noradrenaline transporter, sequence (P23975 whole entry): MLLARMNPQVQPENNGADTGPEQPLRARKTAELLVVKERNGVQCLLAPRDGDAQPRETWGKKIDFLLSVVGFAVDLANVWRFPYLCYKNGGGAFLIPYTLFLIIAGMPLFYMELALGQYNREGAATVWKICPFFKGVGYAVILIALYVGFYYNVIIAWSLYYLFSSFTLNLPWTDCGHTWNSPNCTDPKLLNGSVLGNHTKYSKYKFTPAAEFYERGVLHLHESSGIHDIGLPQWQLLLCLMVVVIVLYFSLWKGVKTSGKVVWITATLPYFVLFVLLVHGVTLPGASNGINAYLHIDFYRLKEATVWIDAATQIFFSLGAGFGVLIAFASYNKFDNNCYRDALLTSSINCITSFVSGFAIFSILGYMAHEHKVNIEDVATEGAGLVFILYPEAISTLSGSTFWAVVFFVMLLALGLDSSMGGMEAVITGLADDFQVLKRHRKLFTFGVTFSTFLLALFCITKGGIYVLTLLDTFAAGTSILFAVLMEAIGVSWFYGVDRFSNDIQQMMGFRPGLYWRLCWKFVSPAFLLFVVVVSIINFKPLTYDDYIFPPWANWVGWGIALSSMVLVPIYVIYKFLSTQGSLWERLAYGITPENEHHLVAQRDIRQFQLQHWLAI
Sodium-dependent dopamine transporter, sequence (Q01959 whole entry): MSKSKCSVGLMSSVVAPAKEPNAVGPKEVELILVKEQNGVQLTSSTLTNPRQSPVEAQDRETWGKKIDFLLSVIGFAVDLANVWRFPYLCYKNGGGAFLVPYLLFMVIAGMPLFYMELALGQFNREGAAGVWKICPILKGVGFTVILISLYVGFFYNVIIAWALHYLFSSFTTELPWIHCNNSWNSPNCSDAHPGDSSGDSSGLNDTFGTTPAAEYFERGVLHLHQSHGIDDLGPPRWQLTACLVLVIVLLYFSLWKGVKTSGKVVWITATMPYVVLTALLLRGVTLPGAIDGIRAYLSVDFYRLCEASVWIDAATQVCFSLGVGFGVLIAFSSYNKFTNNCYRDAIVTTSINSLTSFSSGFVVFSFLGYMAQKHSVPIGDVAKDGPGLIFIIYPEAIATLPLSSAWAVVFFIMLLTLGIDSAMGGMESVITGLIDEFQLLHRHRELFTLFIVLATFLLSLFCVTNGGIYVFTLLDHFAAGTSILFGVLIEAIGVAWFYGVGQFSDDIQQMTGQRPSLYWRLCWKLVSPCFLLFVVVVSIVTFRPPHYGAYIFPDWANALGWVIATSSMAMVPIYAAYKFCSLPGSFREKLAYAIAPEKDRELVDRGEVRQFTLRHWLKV
Sodium-dependent serotonin transporter, sequence (P31645 whole entry): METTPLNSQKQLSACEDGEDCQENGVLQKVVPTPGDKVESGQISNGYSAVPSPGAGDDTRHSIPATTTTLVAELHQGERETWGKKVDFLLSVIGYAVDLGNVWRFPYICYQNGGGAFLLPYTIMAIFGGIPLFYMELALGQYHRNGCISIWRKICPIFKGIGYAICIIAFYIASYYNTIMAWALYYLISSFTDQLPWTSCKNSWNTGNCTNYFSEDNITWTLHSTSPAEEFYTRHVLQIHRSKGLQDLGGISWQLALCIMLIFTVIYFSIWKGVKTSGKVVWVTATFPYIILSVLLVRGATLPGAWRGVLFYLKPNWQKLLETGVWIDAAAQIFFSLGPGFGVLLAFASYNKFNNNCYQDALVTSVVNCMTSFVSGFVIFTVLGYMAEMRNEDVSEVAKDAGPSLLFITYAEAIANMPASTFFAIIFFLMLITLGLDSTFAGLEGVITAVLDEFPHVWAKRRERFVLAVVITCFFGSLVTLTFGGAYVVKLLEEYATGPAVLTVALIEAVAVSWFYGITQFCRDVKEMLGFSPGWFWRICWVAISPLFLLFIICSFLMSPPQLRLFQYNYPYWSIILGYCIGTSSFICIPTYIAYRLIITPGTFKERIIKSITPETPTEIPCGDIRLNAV

Compound	Ratio Ki [1]	Ki [2] [nM]	Ki [3] [nM]	IC50 [4] [nM]	Ratio [5]
COC(=O)[C@@H]1C2CCC(C[C@@H]1c1ccc(SC)cc1)N2CCCF (stereo partly specified)	320	960	3	112	9
CCSc1ccc([C@H]2CC3CCC([C@H]2C(=O)OC)N3CCCF)cc1 (stereo partly specified)	> 74	> 2000	27	1200	2
CCCN1C2CCC1[C@@H](C(=O)OC)[C@@H](c1ccc(SCC)cc1)C2 (stereo partly specified)	> 41	> 2000	49	900	> 2
COC(=O)[C@@H]1C2CCC(C[C@@H]1c1ccc(SC)cc1)N2 (stereo partly specified)	110	21	0.19	28	0.8
COC(=O)[C@H]1[C@@H](c2ccc(SC)c(Br)c2)C[C@@H]2CC[C@H]1N2C	202	121	0.6	10.1	12
CCSc1ccc([C@H]2C[C@@H]3CC[C@H]([C@H]2C(=O)OC)N3C)cc1	260	1170	4.5	232	5
CCCN1C2CCC1[C@@H](C(=O)OC)[C@@H](c1ccc(SC)cc1)C2 (stereo partly specified)	211	1200	5.7	74	16
COC(=O)[C@H]1[C@@H](c2ccc(OC)cc2)C[C@@H]2CC[C@H]1N2C	–	1110	4.3	–	–
COC(=O)[C@H]1[C@@H](c2ccc(SC(C)C)cc2)C[C@@H]2CC[C@H]1N2C	7	129	23	16	8
CCSc1ccc([C@H]2CC3CCC(N3)[C@H]2C(=O)OC)cc1 (stereo partly specified)	94	118	1.26	177	0.7
C=CCN1C2CCC1[C@@H](C(=O)OC)[C@@H](c1ccc(SC)cc1)C2 (stereo partly specified)	364	2000	5.5	71	28
COC(=O)[C@H]1[C@@H](c2ccc(SC(F)(F)F)cc2)C[C@@H]2CC[C@H]1N2C	238	1900	8	200	10
COC(=O)[C@H]1[C@@H](c2ccc([S+](C)[O-])c(Br)c2)C[C@@H]2CC[C@H]1N2C (stereo partly specified)	216	690	3.2	76	9
C=CCN1C2CCC1[C@@H](C(=O)OC)[C@@H](c1ccc(SCC)cc1)C2 (stereo partly specified)	> 43	> 2000	47	1100	> 2
COC(=O)[C@H]1[C@@H](c2ccc([S+](C)[O-])cc2)C[C@@H]2CC[C@H]1N2C (stereo partly specified)	120	515	4.3	91	6
COC(=O)[C@H]1[C@@H](c2ccc(SC)cc2)C[C@@H]2CC[C@H]1N2C	314	220	0.7	9	24
COC(=O)[C@H]1[C@@H](c2ccc(S(C)(=O)=O)cc2)C[C@@H]2CC[C@H]1N2C	> 48	> 10000	208	> 10000	–
